The values below come from ChEMBL document CHEMBL4665872, “Rational design of cell-permeable cyclic peptides containing a d-Pro-l-Pro motif” (Bioorg Med Chem, 2020).

Calls of active or inactive are those of the source. The calls are words filed in the database; no cut-off is given here. Some results are limits rather than exact numbers.

Data set [1] deals with Dual specificity mitogen-activated protein kinase kinase; MEK1/2 (Homo sapiens) (UniProt P36507+Q02750). In words: Inhibition of MEK phosphorylation in EGF-stimulated human MDA-MB-468 cells incubated for 2 hrs followed by 10 mins EGF stimulation by Western blotting analysis. Put shortly: (§1)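 MDA-MB-468 cells grown to ~80% confluence, serum-starved 20 h, then given peptide at the indicated concentrations in serum-free medium for 2 h. EGF (50 ng/mL final) added for 10 min. Lysis in RIPA with protease/phosphatase inhibitors and 5 mM EDTA; ~20 μg protein run on 10% SDS-PAGE. Blots probed for phospho- and total MEK and ERK1/2, GAPDH loading control.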

Data set [2] in a line: Drug uptake in human HeLa cells assessed as cytosolic entry efficiency measured as fluorescence at 5 uM incubated for 2 hrs by flow cytometry relative to CPP9 (100%). The data set is classed as ADME, cell-based. The gist of the method:
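HeLa cells seeded 24 h earlier, given 5 μM naphthofluorescein-labelled peptide in DMEM with 1% or 10% FBS, 37 °C, 2 h. Cells DPBS-washed, trypsinized, flow cytometry with 633-nm excitation, APC channel, 10,000 live-cell events gated. Signal read as cytosolic entry because NF is non-fluorescent in acidic compartments; mean ± SD of three independent experiments, relative to CPP9 (100%).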

Data set [3] has as its target T1, Growth factor receptor-bound protein 2 (Homo sapiens, UniProt P62993). In words: Binding affinity to Grb2-SH2 domain (unknown origin) expressed in Escherichia coli […] after 2 hrs by fluorescence polarization assay.
Data set [4] in a line: Metabolic stability of the compound in human MDA-MB-468 cells assessed as protein-tyrosine phosphatase-mediated endogenous dephosphorylation incubated for 2 hrs. The data set is classed as ADME, cell-based. The note with it: mda-mb-468, 2 h.
For data set [5], the system named is MDA-MB-468. The data set can be described thus: Effect on intracellular MEK expression in EGF-stimulated human MDA-MB-468 cells incubated for 2 hrs followed by 10 mins EGF stimulation by Western blotting analysis. The class given is functional, cell-based. Put shortly:
as §1

For data set [6], the target named is Mitogen-activated protein kinase; ERK1/ERK2 (Homo sapiens) (UniProt P27361+P28482). The data set can be described thus: Inhibition of ERK1/2 phosphorylation in EGF-stimulated human MDA-MB-468 cells incubated for 2 hrs followed by 10 mins EGF stimulation by Western blotting analysis. The gist of the method:
as §1
A general note: Immunoblotting shows a protein as a band on a membrane.

Data set [7] concerns the target T1, Growth factor receptor-bound protein 2. In words: Binding affinity to Grb2-SH2 domain (unknown origin) expressed in Escherichia coli […] after 1 hr by fluorescence polarization assay. The note with it: in the assay text read “after 2 hrs” for “after 1 hr”. The gist of the method:
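GST-Grb2 SH2 domain expressed in E. coli BL21(DE3), glutathione-Sepharose purified. […] IC50 from four-parameter logistic fit of FP versus peptide concentration, three sets of experiments.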
A general note: Fluorescence polarisation rises when a labelled molecule tumbles more slowly, as on binding a larger partner.

Sequence of Dual specificity mitogen-activated protein kinase kinase; MEK1/2 (Homo sapiens) (P36507 whole entry, looked up): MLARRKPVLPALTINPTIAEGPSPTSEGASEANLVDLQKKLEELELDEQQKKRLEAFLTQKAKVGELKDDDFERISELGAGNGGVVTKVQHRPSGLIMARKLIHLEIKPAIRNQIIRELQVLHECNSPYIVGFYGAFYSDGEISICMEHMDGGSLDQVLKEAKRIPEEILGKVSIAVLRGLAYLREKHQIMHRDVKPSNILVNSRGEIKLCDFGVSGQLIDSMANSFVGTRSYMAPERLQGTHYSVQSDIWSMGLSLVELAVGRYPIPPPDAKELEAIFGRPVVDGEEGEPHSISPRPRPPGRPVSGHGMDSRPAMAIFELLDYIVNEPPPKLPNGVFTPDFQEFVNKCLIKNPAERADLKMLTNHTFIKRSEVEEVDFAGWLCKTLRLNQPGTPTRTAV
Sequence of Dual specificity mitogen-activated protein kinase kinase; MEK1/2 (Homo sapiens) (Q02750 whole entry, looked up): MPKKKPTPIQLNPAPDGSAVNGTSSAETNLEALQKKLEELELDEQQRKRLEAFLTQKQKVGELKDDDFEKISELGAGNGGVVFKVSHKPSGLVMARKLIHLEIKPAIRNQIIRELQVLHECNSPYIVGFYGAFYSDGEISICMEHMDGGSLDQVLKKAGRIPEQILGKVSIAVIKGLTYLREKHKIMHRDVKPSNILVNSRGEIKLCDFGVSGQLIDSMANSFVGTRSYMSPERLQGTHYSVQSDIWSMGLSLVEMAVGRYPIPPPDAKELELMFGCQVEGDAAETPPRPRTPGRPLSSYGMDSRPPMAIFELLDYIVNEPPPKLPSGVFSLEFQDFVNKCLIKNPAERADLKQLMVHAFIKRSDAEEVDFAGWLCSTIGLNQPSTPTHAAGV
T1 sequence (P62993 whole entry, the tested form may be a part): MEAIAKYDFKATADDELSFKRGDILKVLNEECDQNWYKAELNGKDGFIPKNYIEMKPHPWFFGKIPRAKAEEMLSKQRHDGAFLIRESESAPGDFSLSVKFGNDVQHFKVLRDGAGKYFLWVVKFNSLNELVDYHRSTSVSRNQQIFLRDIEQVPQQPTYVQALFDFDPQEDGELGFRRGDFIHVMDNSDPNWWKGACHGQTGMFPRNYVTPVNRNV
Sequence of Mitogen-activated protein kinase; ERK1/ERK2 (Homo sapiens) (P27361 whole entry, looked up): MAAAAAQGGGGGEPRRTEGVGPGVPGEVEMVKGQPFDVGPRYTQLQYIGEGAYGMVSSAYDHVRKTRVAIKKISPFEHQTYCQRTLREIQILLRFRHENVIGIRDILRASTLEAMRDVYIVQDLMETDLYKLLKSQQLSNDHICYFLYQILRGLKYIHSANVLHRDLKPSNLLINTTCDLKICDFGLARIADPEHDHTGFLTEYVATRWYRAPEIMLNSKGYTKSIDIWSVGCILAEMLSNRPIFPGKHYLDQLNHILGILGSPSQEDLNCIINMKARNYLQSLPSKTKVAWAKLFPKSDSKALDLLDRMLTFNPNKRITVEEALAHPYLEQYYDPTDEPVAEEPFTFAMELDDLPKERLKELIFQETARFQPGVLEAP
Sequence of Mitogen-activated protein kinase; ERK1/ERK2 (Homo sapiens) (P28482 whole entry, looked up): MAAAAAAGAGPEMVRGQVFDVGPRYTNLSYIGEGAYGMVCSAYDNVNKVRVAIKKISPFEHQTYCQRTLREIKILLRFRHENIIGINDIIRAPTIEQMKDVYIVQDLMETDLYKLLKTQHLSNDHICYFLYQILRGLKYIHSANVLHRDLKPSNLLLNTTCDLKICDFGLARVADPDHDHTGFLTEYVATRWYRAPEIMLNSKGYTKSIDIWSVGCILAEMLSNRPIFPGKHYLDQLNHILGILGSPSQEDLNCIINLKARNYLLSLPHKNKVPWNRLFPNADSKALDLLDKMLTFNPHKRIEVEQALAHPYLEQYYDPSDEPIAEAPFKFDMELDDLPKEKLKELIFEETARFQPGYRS

On to `CC(C)[C@@H]1NC(=O)[C@H](Cc2ccc(O)cc2)NC(=O)[C@H](CCCNC(=N)N)NC(=O)[C@H](CCCNC(=N)N)NC(=O)[C@@H]2CCCN2C(=O)[C@H]2CCCN2C(=O)[C@@H](CCCNC(=N)N)NC(=O)[C@H](Cc2ccc3ccccc3c2)NC(=O)[C@H](Cc2ccccc2)NC(=O)[C@H](CC(=O)NCCOCCOCC(=O)N[C@@H](CCCCNC(=O)c2ccc3c(c2)C(=O)OC32c3ccc4cc(O)ccc4c3Oc3c2ccc2cc(O)ccc32)C(N)=O)NC1=O`, for which, in data set [1], the inhibition entry was “inactive”. For the same compound, in data set [2], the RFU was 34%. Further, the IC50 (as a rule, the midpoint of a concentration-inhibition curve) in data set [3] was more than 10 µM.

Take `CC(C)[C@@H]1NC(=O)[C@H](Cc2ccc(OP(=O)(O)O)cc2)NC(=O)[C@H](CCCNC(=N)N)NC(=O)[C@H](CCCNC(=N)N)NC(=O)[C@@H]2CCCN2C(=O)[C@H]2CCCN2C(=O)[C@@H](C)NC(=O)[C@H](C)NC(=O)[C@H](Cc2ccccc2)NC(=O)[C@H](CC(=O)NCCOCCOCC(=O)N[C@@H](CCCCNC(=O)c2ccc3c(c2)C(=O)OC32c3ccc4cc(O)ccc4c3Oc3c2ccc2cc(O)ccc32)C(N)=O)NC1=O`: the inhibition result in data set [1] is “inactive”. For the same compound, in data set [2], the RFU was 2%. The compound also registered an IC50 in data set [3] of 0.1 µM.

`CC(C)[C@@H]1NC(=O)[C@H](Cc2ccc(OP(=O)(O)O)cc2)NC(=O)[C@H](CCCNC(=N)N)NC(=O)[C@H](CCCNC(=N)N)NC(=O)[C@@H]2CCCN2C(=O)[C@H]2CCCN2C(=O)[C@@H](CCCNC(=N)N)NC(=O)[C@H](Cc2ccc3ccccc3c2)NC(=O)[C@H](Cc2ccccc2)NC(=O)[C@H](CC(=O)NCCOCCOCC(=O)N[C@@H](CCCCNC(=O)c2ccc3c(c2)C(=O)OC32c3ccc4cc(O)ccc4c3Oc3c2ccc2cc(O)ccc32)C(N)=O)NC1=O`: the Stabilty entry in data set [4] is “Unstable”. Moreover, the result in data set [5] was inactive. Also, the inhibition entry in data set [6] was “inactive”. For the same compound, the inhibition entry in data set [1] is “Active”. Besides, the RFU in data set [2] is given as 49%. For the same compound, the IC50 in data set [7] amounted to 0.4 µM.

For `C[C@@H]1NC(=O)[C@H](C)NC(=O)[C@H](Cc2ccccc2)NC(=O)[C@H](CCCNC(=N)N)NC(=O)[C@H](CCCNC(=N)N)NC(=O)[C@H](C)NC(=O)[C@H](C)NC(=O)[C@@H](CCCNC(=N)N)NC(=O)[C@H](Cc2ccc3ccccc3c2)NC(=O)[C@H](Cc2ccccc2)NC(=O)[C@H](C)NC(=O)[C@H](C)NC(=O)[C@H](CCC(=O)NCCOCCOCC(=O)N[C@@H](CCCCNC(=O)c2ccc3c(c2)C(=O)OC32c3ccc4cc(O)ccc4c3Oc3c2ccc2cc(O)ccc32)C(N)=O)NC(=O)[C@H](C)NC1=O`, the RFU in data set [2] worked out at 4.1%.

As for `C[C@@H]1NC(=O)[C@H](CC(=O)O)NC(=O)[C@H](CCC(=O)NCCOCCOCC(=O)N[C@@H](CCCCNC(=O)c2ccc3c(c2)C(=O)OC32c3ccc4cc(O)ccc4c3Oc3c2ccc2cc(O)ccc32)C(N)=O)NC(=O)[C@H](CC(=O)O)NC(=O)[C@H](C)NC(=O)[C@H](CC(=O)O)NC(=O)[C@H](Cc2ccccc2)NC(=O)[C@H](CCCNC(=N)N)NC(=O)[C@H](CCCNC(=N)N)NC(=O)[C@@H]2CCCN2C(=O)[C@H]2CCCN2C(=O)[C@@H](CCCNC(=N)N)NC(=O)[C@H](Cc2ccc3ccccc3c2)NC(=O)[C@H](Cc2ccccc2)NC1=O`, the RFU in data set [2] worked out at 14%.

Regarding `C[C@@H]1NC(=O)[C@H](CO)NC(=O)[C@H](C)NC(=O)[C@H](CO)NC(=O)[C@H](Cc2ccccc2)NC(=O)[C@H](CCCNC(=N)N)NC(=O)[C@H](CCCNC(=N)N)NC(=O)[C@@H]2CCCN2C(=O)[C@H]2CCCN2C(=O)[C@@H](CCCNC(=N)N)NC(=O)[C@H](Cc2ccc3ccccc3c2)NC(=O)[C@H](Cc2ccccc2)NC(=O)[C@H](CO)NC(=O)[C@H](C)NC(=O)[C@H](CO)NC(=O)[C@H](CCC(=O)NCCOCCOCC(=O)N[C@@H](CCCCNC(=O)c2ccc3c(c2)C(=O)OC32c3ccc4cc(O)ccc4c3Oc3c2ccc2cc(O)ccc32)C(N)=O)NC1=O`, the RFU in data set [2] came to 84%.
